Measured values reported in paper PMC5102769 (Neurobiology of disease, 2016).
Where two headings read alike, the source gives them in different places.

Target: T1, ENT1 (Mus musculus, UniProt Q9JIM1)
T1 sequence (Q9JIM1 1-460): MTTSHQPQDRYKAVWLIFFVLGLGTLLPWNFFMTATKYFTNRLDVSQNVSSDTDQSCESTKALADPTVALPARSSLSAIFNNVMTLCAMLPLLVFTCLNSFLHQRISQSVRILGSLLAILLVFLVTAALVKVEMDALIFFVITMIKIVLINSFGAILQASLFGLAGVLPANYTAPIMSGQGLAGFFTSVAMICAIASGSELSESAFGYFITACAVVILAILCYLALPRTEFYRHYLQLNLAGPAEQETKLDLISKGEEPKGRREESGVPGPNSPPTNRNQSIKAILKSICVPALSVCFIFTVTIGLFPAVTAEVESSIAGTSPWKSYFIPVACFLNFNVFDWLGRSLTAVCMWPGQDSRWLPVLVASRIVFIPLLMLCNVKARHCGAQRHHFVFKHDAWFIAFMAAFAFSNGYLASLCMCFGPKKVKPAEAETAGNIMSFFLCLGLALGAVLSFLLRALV
Format: binding
Details: striatum; for Kd: read-out: KD (affinity)
Outline: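 Striata from 12-month-old heterozygous zQ175 and WT littermate mice were homogenized in 50 mM Tris-HCl pH 7.4 with protease inhibitors, then membranes were pelleted at 100,000 g (45 min, 4°C) and washed twice. Membranes (0.2 mg protein/ml) were incubated with increasing [3H]NBTI in 50 mM Tris-HCl pH 7.4 with 2 I.U./ml adenosine deaminase. Unlabeled NBTI defined non-specific binding. Bound ligand was separated by rapid filtration and counted by scintillation. n = 8–10/group, means ± S.E.M.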

O=[N+]([O-])c1ccc(CSc2ncnc3c2ncn3[C@@H]2O[C@H](CO)[C@@H](O)[C@H]2O)cc1 [[^3H]NBTI, [^3H]-S-(4-Nitrobenzyl)-6-thioinosine]
Bmax (number of binding sites) (WT littermates of zQ175 mice): 0.27 ± 0.03 pmol/mg of protein | Kd (WT littermates of zQ175 mice): 0.11 ± 0.01 nM | Kd (zQ175 mice (HET, 12-month old)): 0.11 ± 0.03 nM | Bmax (number of binding sites) (zQ175 mice (HET, 12-month old)): 0.35 ± 0.02 pmol/mg protein
